Laboratory results as given in ChEMBL document CHEMBL1146093, “Identification of ellagic acid as potent inhibitor of protein kinase CK2: a successful example of a virtual screening application” (J Med Chem, 2006).

Key:
[1] = Inhibition of rat liver CK2
Procedure, shortened: (§1)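 Each kinase's activity was measured by a method given in the Supporting Information. IC50 values are means of at least three independent experiments, with SEM never above 15%.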

[2] = biological target: T1, NPM/ALK (Nucleophosmin/ALK tyrosine kinase receptor) (Homo sapiens) (UniProt Q9UM73+P06748); experiment: Antiproliferative activity against KARPAS299 expressing NPM-ALK by MTT assay; assay type: functional; details: concentration not given here
Procedure, shortened: (§2)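 MTT viability in ALCL lines cultured 48 h with or without compound at 5-100 × 10^-6 M. Viability is expressed relative to DMSO-treated control cells, set at 1.0. Values are means of triplicate cultures.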

FEPD = experiment: Antiproliferative activity against FEPD by MTT assay; assay type: functional, Homo sapiens; procedure, shortened: as §2
[3] = biological target: Tyrosine-protein kinase Lyn (Rattus norvegicus, UniProt Q07014); experiment: Inhibition of rat spleen Lyn; assay type: tissue-based; procedure, shortened: as §1
[4] = biological target: T1, NPM/ALK (Nucleophosmin/ALK tyrosine kinase receptor) (Homo sapiens); experiment: Antiproliferative activity against SUDHL1 expressing NPM-ALK by MTT assay; assay type: functional; details: concentration not given here; procedure, shortened: as §2
[5] = biological target: T1, NPM/ALK (Nucleophosmin/ALK tyrosine kinase receptor) (Homo sapiens); experiment: Antiproliferative activity against SR786 expressing NPM-ALK by MTT assay; assay type: functional; details: concentration not given here; procedure, shortened: as §2
[6] = biological target: Dual specificity tyrosine-phosphorylation-regulated kinase 1A (Homo sapiens, UniProt Q13627); experiment: Inhibition of human recombinant DYRK1a; procedure, shortened: as §1
[7] = biological target: Proto-oncogene tyrosine-protein kinase receptor Ret (Homo sapiens, UniProt P07949); experiment: Inhibition of RET; procedure, shortened: as §1
[8] = biological target: Tyrosine-protein kinase CSK (Rattus norvegicus, UniProt P32577); experiment: Inhibition of rat spleen CSK; assay type: tissue-based; procedure, shortened: as §1
[9] = Inhibition of rat liver CK1; procedure, shortened: as §1
[10] = biological target: Tyrosine-protein kinase SYK (Rattus norvegicus, UniProt Q64725); experiment: Inhibition of rat spleen SYK; assay type: tissue-based; procedure, shortened: as §1
[11] = biological target: NPM/ALK (Nucleophosmin/ALK tyrosine kinase receptor) (Homo sapiens, UniProt Q9UM73); experiment: Inhibition of NPM-ALK; assay type: protein assay; procedure, shortened: as §1
[12] = biological target: cAMP-dependent protein kinase (PKA) (Homo sapiens, UniProt P22694+P17612+P22612); experiment: Inhibition of PKA; assay type: protein assay; procedure, shortened: as §1
[13] = biological target: T2, Receptor-type tyrosine-protein kinase FLT3 (Homo sapiens, UniProt P36888); experiment: Inhibition of FLT3; procedure, shortened: as §1
T2 sequence (P36888 whole entry): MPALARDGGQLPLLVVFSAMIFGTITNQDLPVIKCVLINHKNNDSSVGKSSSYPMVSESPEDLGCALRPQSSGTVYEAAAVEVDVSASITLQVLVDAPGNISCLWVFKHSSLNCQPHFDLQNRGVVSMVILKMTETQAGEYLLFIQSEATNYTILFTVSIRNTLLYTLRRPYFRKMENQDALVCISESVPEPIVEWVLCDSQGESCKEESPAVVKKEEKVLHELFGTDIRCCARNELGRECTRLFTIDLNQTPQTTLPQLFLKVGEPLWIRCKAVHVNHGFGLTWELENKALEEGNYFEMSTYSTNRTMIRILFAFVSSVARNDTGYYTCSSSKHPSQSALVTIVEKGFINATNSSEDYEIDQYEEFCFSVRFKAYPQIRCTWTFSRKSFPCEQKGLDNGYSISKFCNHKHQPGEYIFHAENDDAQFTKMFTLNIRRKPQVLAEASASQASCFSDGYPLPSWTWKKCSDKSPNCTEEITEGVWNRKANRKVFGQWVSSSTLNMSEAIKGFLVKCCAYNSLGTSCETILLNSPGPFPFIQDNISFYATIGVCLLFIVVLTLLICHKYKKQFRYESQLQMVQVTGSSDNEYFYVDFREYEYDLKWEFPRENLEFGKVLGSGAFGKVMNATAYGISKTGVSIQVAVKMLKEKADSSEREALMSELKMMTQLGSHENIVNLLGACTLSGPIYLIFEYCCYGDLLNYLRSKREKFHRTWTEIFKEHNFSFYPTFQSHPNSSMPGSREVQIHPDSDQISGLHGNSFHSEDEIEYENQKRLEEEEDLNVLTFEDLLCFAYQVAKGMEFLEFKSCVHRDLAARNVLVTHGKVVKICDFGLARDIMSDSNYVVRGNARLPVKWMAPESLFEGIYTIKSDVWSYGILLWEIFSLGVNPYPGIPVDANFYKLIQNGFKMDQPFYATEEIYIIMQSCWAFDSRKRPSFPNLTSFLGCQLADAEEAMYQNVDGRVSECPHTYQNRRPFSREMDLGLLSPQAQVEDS

[14] = biological target: Glycogen synthase kinase-3 beta (Homo sapiens, UniProt P49841); experiment: Inhibition of human recombinant GSK3-beta; procedure, shortened: as §1
[15] = biological target: Tyrosine-protein kinase Fgr (Rattus norvegicus, UniProt Q6P6U0); experiment: Inhibition of rat spleen FGR; assay type: tissue-based; procedure, shortened: as §1

T1 sequence (P06748 whole entry partner): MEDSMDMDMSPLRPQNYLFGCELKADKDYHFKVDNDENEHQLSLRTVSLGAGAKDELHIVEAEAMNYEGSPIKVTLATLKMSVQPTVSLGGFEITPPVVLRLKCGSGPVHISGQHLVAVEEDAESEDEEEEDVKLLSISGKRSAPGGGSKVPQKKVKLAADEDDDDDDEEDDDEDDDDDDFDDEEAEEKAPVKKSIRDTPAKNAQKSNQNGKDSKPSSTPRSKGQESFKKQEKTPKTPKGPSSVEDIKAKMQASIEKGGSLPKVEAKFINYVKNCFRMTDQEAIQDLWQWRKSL
T1 sequence (Q9UM73 19-1620 limits assumed): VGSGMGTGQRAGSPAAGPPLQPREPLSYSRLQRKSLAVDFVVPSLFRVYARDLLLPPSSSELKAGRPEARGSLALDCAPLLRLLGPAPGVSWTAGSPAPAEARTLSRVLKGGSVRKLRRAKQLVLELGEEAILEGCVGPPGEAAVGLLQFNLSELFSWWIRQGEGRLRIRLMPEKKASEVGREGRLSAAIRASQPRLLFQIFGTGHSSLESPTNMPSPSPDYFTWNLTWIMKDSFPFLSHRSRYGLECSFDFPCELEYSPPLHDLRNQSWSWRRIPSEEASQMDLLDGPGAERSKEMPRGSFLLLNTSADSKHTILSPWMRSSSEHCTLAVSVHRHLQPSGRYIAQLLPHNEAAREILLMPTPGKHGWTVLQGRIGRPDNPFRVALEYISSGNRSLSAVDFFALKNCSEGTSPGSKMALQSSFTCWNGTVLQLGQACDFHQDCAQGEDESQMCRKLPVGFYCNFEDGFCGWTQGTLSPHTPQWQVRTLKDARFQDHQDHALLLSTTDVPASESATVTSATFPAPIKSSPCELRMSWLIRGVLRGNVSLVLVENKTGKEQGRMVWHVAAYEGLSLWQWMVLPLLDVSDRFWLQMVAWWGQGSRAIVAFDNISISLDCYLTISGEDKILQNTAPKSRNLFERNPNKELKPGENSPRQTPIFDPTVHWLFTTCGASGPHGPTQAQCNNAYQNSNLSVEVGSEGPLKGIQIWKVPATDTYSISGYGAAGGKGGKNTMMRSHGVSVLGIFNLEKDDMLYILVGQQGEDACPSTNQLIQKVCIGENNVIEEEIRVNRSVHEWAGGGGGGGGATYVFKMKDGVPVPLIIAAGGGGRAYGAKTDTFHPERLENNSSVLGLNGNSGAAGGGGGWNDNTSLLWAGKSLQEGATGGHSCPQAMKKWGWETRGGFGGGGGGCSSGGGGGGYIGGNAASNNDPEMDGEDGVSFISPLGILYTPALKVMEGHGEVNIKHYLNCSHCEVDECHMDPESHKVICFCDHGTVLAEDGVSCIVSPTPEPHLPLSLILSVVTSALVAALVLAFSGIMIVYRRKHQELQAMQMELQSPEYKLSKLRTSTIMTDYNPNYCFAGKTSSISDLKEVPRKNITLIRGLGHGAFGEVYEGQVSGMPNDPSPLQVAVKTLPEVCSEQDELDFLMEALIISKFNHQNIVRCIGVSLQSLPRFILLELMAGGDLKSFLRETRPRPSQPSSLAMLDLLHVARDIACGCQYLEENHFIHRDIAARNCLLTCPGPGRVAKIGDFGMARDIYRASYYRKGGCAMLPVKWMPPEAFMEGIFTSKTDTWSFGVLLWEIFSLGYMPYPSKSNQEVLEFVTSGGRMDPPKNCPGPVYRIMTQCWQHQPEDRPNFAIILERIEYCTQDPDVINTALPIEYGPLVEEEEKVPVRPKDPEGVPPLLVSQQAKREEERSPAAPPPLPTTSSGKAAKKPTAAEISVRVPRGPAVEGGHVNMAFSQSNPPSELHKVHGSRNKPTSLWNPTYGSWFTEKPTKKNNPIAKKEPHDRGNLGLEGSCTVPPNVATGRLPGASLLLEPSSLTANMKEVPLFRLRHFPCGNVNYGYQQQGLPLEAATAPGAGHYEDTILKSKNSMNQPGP
Sequence of Tyrosine-protein kinase SYK (Q64725 whole entry): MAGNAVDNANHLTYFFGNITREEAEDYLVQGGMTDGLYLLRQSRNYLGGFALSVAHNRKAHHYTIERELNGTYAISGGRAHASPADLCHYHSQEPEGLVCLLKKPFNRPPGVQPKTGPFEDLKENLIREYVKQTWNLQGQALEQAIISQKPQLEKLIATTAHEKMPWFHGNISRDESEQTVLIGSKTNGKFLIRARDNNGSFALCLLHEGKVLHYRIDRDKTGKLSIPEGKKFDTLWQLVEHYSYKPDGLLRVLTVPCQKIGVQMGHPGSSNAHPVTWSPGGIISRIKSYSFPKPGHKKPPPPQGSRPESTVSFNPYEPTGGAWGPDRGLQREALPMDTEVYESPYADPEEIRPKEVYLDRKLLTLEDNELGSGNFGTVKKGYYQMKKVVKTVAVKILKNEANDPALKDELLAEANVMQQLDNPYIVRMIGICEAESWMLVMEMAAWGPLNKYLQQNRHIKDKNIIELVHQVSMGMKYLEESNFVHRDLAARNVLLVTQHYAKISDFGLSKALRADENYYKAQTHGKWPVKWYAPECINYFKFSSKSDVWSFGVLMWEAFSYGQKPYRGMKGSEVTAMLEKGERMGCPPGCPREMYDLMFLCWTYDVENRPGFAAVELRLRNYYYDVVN
Sequence of NPM/ALK (Nucleophosmin/ALK tyrosine kinase receptor) (Q9UM73 whole entry): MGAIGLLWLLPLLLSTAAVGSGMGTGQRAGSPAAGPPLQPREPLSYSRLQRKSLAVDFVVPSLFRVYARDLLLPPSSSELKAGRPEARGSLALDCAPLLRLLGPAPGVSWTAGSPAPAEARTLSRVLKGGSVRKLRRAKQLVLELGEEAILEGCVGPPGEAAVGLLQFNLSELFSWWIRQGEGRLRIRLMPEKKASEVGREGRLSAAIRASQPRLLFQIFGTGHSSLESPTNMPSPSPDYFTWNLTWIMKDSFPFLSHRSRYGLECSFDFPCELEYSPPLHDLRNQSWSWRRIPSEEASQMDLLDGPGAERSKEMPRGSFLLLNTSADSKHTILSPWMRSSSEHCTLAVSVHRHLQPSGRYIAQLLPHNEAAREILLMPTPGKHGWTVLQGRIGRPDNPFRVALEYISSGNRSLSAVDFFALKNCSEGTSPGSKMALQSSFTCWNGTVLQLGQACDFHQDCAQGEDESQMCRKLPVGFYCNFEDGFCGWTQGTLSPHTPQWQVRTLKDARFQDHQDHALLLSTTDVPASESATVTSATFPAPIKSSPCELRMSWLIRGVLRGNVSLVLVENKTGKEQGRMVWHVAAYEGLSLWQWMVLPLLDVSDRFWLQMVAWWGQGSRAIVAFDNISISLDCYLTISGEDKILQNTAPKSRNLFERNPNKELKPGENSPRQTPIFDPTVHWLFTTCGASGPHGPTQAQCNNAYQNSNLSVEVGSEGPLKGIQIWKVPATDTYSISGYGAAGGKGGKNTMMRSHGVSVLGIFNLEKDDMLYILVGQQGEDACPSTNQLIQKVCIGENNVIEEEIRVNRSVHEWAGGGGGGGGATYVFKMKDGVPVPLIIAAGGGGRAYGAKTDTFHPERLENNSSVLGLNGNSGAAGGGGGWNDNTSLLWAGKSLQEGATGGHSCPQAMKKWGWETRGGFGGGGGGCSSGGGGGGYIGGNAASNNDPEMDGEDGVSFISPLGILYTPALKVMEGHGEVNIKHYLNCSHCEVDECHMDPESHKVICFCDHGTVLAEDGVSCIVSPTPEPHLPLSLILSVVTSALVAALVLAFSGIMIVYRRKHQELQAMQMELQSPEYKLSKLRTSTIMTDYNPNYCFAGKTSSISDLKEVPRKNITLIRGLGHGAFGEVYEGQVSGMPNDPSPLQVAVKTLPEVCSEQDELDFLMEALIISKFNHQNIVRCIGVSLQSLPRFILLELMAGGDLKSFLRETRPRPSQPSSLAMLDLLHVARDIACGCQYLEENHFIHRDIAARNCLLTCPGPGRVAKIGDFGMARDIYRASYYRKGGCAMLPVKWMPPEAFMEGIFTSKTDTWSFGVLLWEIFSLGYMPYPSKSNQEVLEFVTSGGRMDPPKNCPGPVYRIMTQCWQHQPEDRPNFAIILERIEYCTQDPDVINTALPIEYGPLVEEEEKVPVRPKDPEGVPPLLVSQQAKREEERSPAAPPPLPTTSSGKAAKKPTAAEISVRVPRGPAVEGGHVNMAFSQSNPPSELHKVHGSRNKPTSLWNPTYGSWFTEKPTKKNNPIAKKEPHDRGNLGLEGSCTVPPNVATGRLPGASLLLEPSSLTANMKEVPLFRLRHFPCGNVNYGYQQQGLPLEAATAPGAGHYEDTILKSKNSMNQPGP
Sequence of NPM/ALK (Nucleophosmin/ALK tyrosine kinase receptor) (P06748 whole entry, further chain): as the sequence (P06748 whole entry partner) above
Sequence of Glycogen synthase kinase-3 beta (P49841 whole entry): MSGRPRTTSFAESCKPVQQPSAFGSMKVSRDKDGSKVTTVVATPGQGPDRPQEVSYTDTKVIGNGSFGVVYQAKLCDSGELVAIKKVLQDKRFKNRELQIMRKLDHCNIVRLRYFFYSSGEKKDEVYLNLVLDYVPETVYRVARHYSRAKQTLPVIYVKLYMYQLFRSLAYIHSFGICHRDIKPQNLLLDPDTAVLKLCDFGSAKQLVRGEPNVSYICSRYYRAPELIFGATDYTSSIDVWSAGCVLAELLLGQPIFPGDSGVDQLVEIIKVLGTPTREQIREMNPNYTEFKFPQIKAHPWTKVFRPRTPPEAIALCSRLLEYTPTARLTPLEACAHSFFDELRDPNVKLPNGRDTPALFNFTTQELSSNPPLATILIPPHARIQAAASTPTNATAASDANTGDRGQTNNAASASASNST
Sequence of Tyrosine-protein kinase CSK (P32577 whole entry): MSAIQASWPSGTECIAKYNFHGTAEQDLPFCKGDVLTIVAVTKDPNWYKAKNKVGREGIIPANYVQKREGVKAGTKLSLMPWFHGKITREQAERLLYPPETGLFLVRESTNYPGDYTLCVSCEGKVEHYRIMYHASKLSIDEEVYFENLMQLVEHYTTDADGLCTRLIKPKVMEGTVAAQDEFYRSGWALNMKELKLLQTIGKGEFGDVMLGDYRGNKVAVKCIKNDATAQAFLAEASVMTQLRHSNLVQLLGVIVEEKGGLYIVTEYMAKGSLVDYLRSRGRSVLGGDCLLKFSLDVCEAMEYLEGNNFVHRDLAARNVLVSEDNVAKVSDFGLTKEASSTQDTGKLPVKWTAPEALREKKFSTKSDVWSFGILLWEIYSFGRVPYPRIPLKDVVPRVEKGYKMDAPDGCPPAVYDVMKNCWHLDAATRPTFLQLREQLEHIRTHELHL

## O=c1oc2c(O)c(O)cc3c(=O)oc4c(O)c(O)cc1c4c23 [ELLAGIC ACID]
[1]
  IC50: 0.04 µM
  Ki: 0.02 µM
[2]
  inhibition: 60%
FEPD
  Inhibition: 70%
[3]
  IC50: 2.9 µM
[4]
  inhibition: 85%
[5]
  inhibition: 40%
[6]
  IC50: > 40 µM
[7]
  IC50: > 40 µM
[8]
  IC50: > 40 µM
[9]
  IC50: 13 µM
[10]
  IC50: 4.3 µM
[11]
  IC50: > 40 µM
[12]
  IC50: 3.5 µM
[13]
  IC50: > 40 µM
[14]
  IC50: 7.5 µM
[15]
  IC50: 9.4 µM
